Experimental data from ChEMBL document CHEMBL1649157, “Intracellular activity of antibiotics against Staphylococcus aureus in a mouse peritonitis model” (Antimicrob Agents Chemother, 2009).
The source made the active and inactive calls. The rule behind the calls is not given here.

Experiments:
Staphylococcus aureus [1] = assay: Antibacterial activity against Staphylococcus aureus E19977 infected in NMRI mouse assessed as log reduction in intracellular bacterial cfu in peritoneum at 60 mg/kg, sc administered 2 hrs after infection evry 8 hrs as three-dose regimen measured after 19 hrs; assay type: functional, organism-based; design: dose 60 mg/kg
Procedure, shortened: (§1)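 NMRI mice were infected i.p. and given one or three doses (every 8 h), starting 2 h post-inoculation, at 200 mg/kg or 60 mg/kg, four mice per group. Peritoneal washes were sampled over 19 h of treatment. Total, extracellular and intracellular CFU/ml (lysostaphin separation) were compared with the pretreatment level; mean ± range, n = 2. Untreated controls were sampled only at 6 h of infection.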

Staphylococcus aureus [2] = assay: Antibacterial activity against Staphylococcus aureus E19977 infected in NMRI mouse assessed as log reduction in intracellular bacterial cfu in peritoneum at 60 mg/kg, sc administered as single dose 2 hrs after infection measured within 4 hrs; assay type: functional, organism-based; design: dose 60 mg/kg; procedure, shortened: as §1
Staphylococcus aureus [3] = assay: Antibacterial activity against Staphylococcus aureus E19977 infected in NMRI mouse assessed as log reduction in bacterial cfu in peritoneum at 60 mg/kg, sc administered as single dose 2 hrs after infection measured upto 19 hrs; assay type: functional, organism-based; design: dose 60 mg/kg; procedure, shortened: as §1
Staphylococcus aureus [4] = assay: Antibacterial activity against Staphylococcus aureus E19977 infected in NMRI mouse assessed as log reduction in intracellular bacterial cfu in peritoneum at 60 mg/kg, sc administered as single dose 2 hrs after infection measured upto 19 hrs; assay type: functional, organism-based; design: dose 60 mg/kg; procedure, shortened: as §1
Staphylococcus aureus [5] = assay: Antibacterial activity against Staphylococcus aureus E19977 infected in NMRI mouse assessed as log reduction in extracellular bacterial cfu in peritoneum at 60 mg/kg, sc administered as single dose 2 hrs after infection measured upto 19 hrs; assay type: functional, organism-based; design: dose 60 mg/kg; procedure, shortened: as §1
Staphylococcus aureus [6] = assay: Bactericidal activity against Staphylococcus aureus E19977 assessed as log reduction in cfu at 2 mg/liter after 12 hrs by time-kill study; assay type: functional
Procedure, shortened: (§2)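 Clinical bacteremia isolate (penicillin-resistant, methicillin-susceptible). Exponential-phase bacteria were placed in an in vitro kinetic model that simulates drug elimination without changing the inoculum. The starting drug level matched the human free peak serum concentration after a single dose, with simulated human elimination half-life. Samples were taken at 0, 2, 4, 6, 8, 12 and 24 h, with growth controls in each run.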

Staphylococcus aureus [7] = assay: Bactericidal activity against Staphylococcus aureus E19977 assessed as log reduction in cfu at 2 mg/liter upto 24 hrs by time-kill study; assay type: functional; procedure, shortened: as §2
Staphylococcus aureus [8] = assay: Bactericidal activity against Staphylococcus aureus E19977 assessed as log reduction in cfu at 1.5 mg/liter upto 24 hrs by time-kill study; assay type: functional; settings: in the assay text read “2.0 mg/liter” for “1.5 mg/liter”; procedure, shortened: as §2
Staphylococcus aureus [9] = assay: Bactericidal activity against Staphylococcus aureus E19977 assessed as log reduction in cfu at 20 mg/liter upto 24 hrs by time-kill study; assay type: functional
Procedure, shortened: (§3)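 In vitro kinetic model: exponential-phase bacteria at a final 10^6.3 CFU/ml were exposed to a starting concentration set to the human free peak level. Elimination followed the simulated human half-life. Samples were taken at 0, 2, 4, 6, 8, 12 and 24 h and counted on 5% blood agar (detection limit 25 CFU/ml). Growth controls were included; n = 2.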

Staphylococcus aureus [10] = assay: Bactericidal activity against Staphylococcus aureus E19977 assessed as log reduction in cfu at 9 mg/liter after 24 hrs by time-kill study; assay type: functional, organism-based
Procedure, shortened: (§4)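 In vitro kinetic model simulating antibiotic elimination without inoculum change. Exponential-phase E19977 was added at a final 10^6.3 CFU/ml. Starting drug concentration matched the human free peak, with the human half-life simulated. Samples were plated on 5% blood agar at 0, 2, 4, 6, 8, 12 and 24 h, with growth controls in each run. Results are shown as mean and range, n = 2.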

Staphylococcus aureus [11] = assay: Bactericidal activity against Staphylococcus aureus E19977 assessed as log reduction in cfu at 2 mg/liter after 24 hrs by time-kill study; assay type: functional, organism-based; procedure, shortened: as §4
Staphylococcus aureus [12] = assay: Bactericidal activity against Staphylococcus aureus E19977 assessed as log reduction in cfu at 1.5 mg/liter after 24 hrs by time-kill study; assay type: functional, organism-based; procedure, shortened: as §4
Staphylococcus aureus [13] = assay: Bactericidal activity against Staphylococcus aureus E19977 assessed as log reduction in cfu at 20 mg/liter after 24 hrs by time-kill study; assay type: functional, organism-based; procedure, shortened: as §4
Staphylococcus aureus [14] = assay: Bactericidal activity against Staphylococcus aureus E19977 assessed as log reduction in cfu at 0.5 mg/liter after 24 hrs by time-kill study; assay type: functional, organism-based; procedure, shortened: as §4
Staphylococcus aureus [15] = assay: Antibacterial activity against Staphylococcus aureus E19977 infected in NMRI mouse assessed as log reduction in bacterial cfu in peritoneum at 10 mg/kg, sc administered 2 hrs after infection measured after 4 hrs; assay type: functional, organism-based; design: dose 10 mg/kg
Procedure, shortened: (§5)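 Outbred female NMRI mice (25 to 30 g) received 0.5 ml of 10^7.7 CFU/ml inoculum in 5% mucin i.p. A single dose was given 2 h post-challenge, and mice were sampled 4 h later by 2.0 ml saline peritoneal wash, pooling two mice. Extracellular and intracellular fractions were separated by 300 × g centrifugation, lysostaphin, four HBSS washes and water lysis. Counts on blood agar; median of n = 8.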

Staphylococcus aureus [16] = assay: Antibacterial activity against Staphylococcus aureus E19977 infected in NMRI mouse assessed as log reduction in intracellular bacterial cfu in peritoneum at 10 mg/kg, sc administered 2 hrs after infection measured after 4 hrs; assay type: functional, organism-based; design: dose 10 mg/kg; procedure, shortened: as §5
Staphylococcus aureus [17] = assay: Antibacterial activity against Staphylococcus aureus E19977 infected in NMRI mouse assessed as log reduction in extracellular bacterial cfu in peritoneum at 10 mg/kg, sc administered 2 hrs after infection measured after 4 hrs; assay type: functional, organism-based; design: dose 10 mg/kg; procedure, shortened: as §5
Staphylococcus aureus [18] = assay: Antibacterial activity against Staphylococcus aureus E19977 infected in NMRI mouse assessed as log reduction in bacterial cfu in peritoneum at 10 mg/kg, sc administered as single dose 1 hr after infection measured after 4 hrs; assay type: functional, organism-based; design: dose 10 mg/kg
Procedure, shortened: (§6)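 NMRI mice were infected i.p. with S. aureus E19977 in 5% mucin. A single dose (60 mg/kg or 10 mg/kg) was given 1, 2 or 3 h after inoculation, four mice per group. Peritoneal wash was sampled after 4 h of treatment and separated into total, extracellular and intracellular counts by lysostaphin/centrifugation. Δlog10 CFU/ml was calculated against vehicle-treated mice infected for the same time (5, 6 or 7 h).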

Staphylococcus aureus [19] = assay: Antibacterial activity against Staphylococcus aureus E19977 infected in NMRI mouse assessed as log reduction in bacterial cfu in peritoneum at 10 mg/kg, sc administered as single dose 2 hrs after infection measured after 4 hrs; assay type: functional, organism-based; design: dose 10 mg/kg; procedure, shortened: as §6
Staphylococcus aureus [20] = assay: Antibacterial activity against Staphylococcus aureus E19977 infected in NMRI mouse assessed as log reduction in bacterial cfu in peritoneum at 10 mg/kg, sc administered as single dose 3 hrs after infection measured after 4 hrs; assay type: functional, organism-based; design: dose 10 mg/kg; procedure, shortened: as §6
Staphylococcus aureus [21] = assay: Antibacterial activity against Staphylococcus aureus E19977 infected in NMRI mouse assessed as log reduction in intracellular bacterial cfu in peritoneum at 10 mg/kg, sc administered as single dose 1 hr after infection measured after 4 hrs; assay type: functional, organism-based; design: dose 10 mg/kg; procedure, shortened: as §6
Staphylococcus aureus [22] = assay: Antibacterial activity against Staphylococcus aureus E19977 infected in NMRI mouse assessed as log reduction in intracellular bacterial cfu in peritoneum at 10 mg/kg, sc administered as single dose 2 hrs after infection measured after 4 hrs; assay type: functional, organism-based; design: dose 10 mg/kg; procedure, shortened: as §6
Staphylococcus aureus [23] = assay: Antibacterial activity against Staphylococcus aureus E19977 infected in NMRI mouse assessed as log reduction in intracellular bacterial cfu in peritoneum at 10 mg/kg, sc administered as single dose 3 hrs after infection measured after 4 hrs; assay type: functional, organism-based; design: dose 10 mg/kg; procedure, shortened: as §6
Staphylococcus aureus [24] = assay: Antibacterial activity against Staphylococcus aureus E19977 infected in NMRI mouse assessed as log reduction in extracellular bacterial cfu in peritoneum at 10 mg/kg, sc administered as single dose 1 hr after infection measured after 4 hrs; assay type: functional, organism-based; design: dose 10 mg/kg; procedure, shortened: as §6
Staphylococcus aureus [25] = assay: Antibacterial activity against Staphylococcus aureus E19977 infected in NMRI mouse assessed as log reduction in extracellular bacterial cfu in peritoneum at 10 mg/kg, sc administered as single dose 2 hrs after infection measured after 4 hrs; assay type: functional, organism-based; design: dose 10 mg/kg; procedure, shortened: as §6
Staphylococcus aureus [26] = assay: Antibacterial activity against Staphylococcus aureus E19977 infected in NMRI mouse assessed as log reduction in extracellular bacterial cfu in peritoneum at 10 mg/kg, sc administered as single dose 3 hrs after infection measured after 4 hrs; assay type: functional, organism-based; design: dose 10 mg/kg; procedure, shortened: as §6
Staphylococcus aureus [27] = assay: Antibacterial activity against Staphylococcus aureus E19977 by Etest; assay type: functional
Serum [28] = assay: Protein binding in human serum at 600 mg, po; assay type: ADME, organism-based; settings: in vivo
Homo sapiens [29] = assay: Cmax in human at 240 mg, im; assay type: ADME, organism-based; design: dose 240 mg, route […]; settings: in vivo
Serum [30] = assay: Protein binding in human serum at 240 mg, im; assay type: ADME, cell-free
Homo sapiens [31] = assay: Half life in human at 240 mg, im; assay type: ADME, organism-based; settings: in vivo
Staphylococcus aureus [32] = assay: Bactericidal activity against Staphylococcus aureus E19977 assessed as log reduction in cfu at 9 mg/liter upto 24 hrs by time-kill study; assay type: functional, organism-based; procedure, shortened: as §3

## CO[C@H]1/C=C/O[C@@]2(C)Oc3c(C)c(O)c4c(O)c(c(/C=N/N5CCN(C)CC5)c(O)c4c3C2=O)NC(=O)/C(C)=C\C=C\[C@H](C)[C@H](O)[C@@H](C)[C@@H](O)[C@@H](C)[C@H](OC(C)=O)[C@@H]1C [RIFAMPIN]
Staphylococcus aureus [1]
  Activity: inactive
Staphylococcus aureus [2]
  Activity: inactive
Staphylococcus aureus [3]
  Activity: inactive
Staphylococcus aureus [4]
  Activity: inactive
Staphylococcus aureus [5]
  Activity: inactive
Staphylococcus aureus [6]
  FC: 2
Staphylococcus aureus [7]
  FC: 2
Staphylococcus aureus [8]
  FC: 2
Staphylococcus aureus [9]
  FC: >2
Staphylococcus aureus [10]
  Activity: inactive
Staphylococcus aureus [11]
  Activity: inactive
Staphylococcus aureus [12]
  Activity: inactive
Staphylococcus aureus [13]
  Activity: inactive
Staphylococcus aureus [14]
  Activity: inactive
Staphylococcus aureus [15]
  Activity: Active
Staphylococcus aureus [16]
  Activity: Active
Staphylococcus aureus [17]
  Activity: inactive
Staphylococcus aureus [18]
  Activity: Active
Staphylococcus aureus [19]
  Activity: inactive
Staphylococcus aureus [20]
  Activity: inactive
Staphylococcus aureus [21]
  Activity: Active
Staphylococcus aureus [22]
  Activity: inactive
Staphylococcus aureus [23]
  Activity: inactive
Staphylococcus aureus [24]
  Activity: Active
Staphylococcus aureus [25]
  Activity: inactive
Staphylococcus aureus [26]
  Activity: inactive
Staphylococcus aureus [27]
  MIC: < 0.016 µg/mL
Serum [28]
  Activity: 80%

## GENTAMICIN [listing 1 of 2 here]
Homo sapiens [29]
  Cmax: 10000 ng/mL
Serum [30]
  Activity: 10%
Homo sapiens [31]
  t1/2: 2 h

## GENTAMICIN [listing 2 of 2 here]
Staphylococcus aureus [32]
  FC: 4
Staphylococcus aureus [9]
  FC: > 2
Staphylococcus aureus [10]
  Activity: inactive
Staphylococcus aureus [11]
  Activity: inactive
Staphylococcus aureus [12]
  Activity: inactive
Staphylococcus aureus [13]
  Activity: inactive
Staphylococcus aureus [14]
  Activity: inactive
Staphylococcus aureus [15]
  Activity: inactive
Staphylococcus aureus [16]
  Activity: inactive
Staphylococcus aureus [17]
  Activity: inactive
Staphylococcus aureus [27]
  MIC: 0.38 µg/mL
